From ChEMBL document CHEMBL2029315 (Bioorg Med Chem Lett, 2012)
pKi: −log10 of the molar value. Active and inactive are the calls of the source. The calls are words filed in the database; no cut-off is given here.

Experiments:
U-937 [1] = assay: Antiproliferative activity against human U937 cells at 0.1 to 1000 nM after 60 hrs; format: functional, cell-based
Summary of the method: (§1)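 Floating and attached cells counted 60 hr after treatment, giving proliferation (total count) and attachment. Mean ± SEM of five independent experiments.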

[2] = molecular target: T1, Ras guanyl-releasing protein 3 (Homo sapiens) (UniProt Q8IV61); assay: Modulation of RASGRP3 in human K562 cells assessed as […] after 24 hrs by Western blotting analysis; format: cell-based
T1 sequence (whole entry): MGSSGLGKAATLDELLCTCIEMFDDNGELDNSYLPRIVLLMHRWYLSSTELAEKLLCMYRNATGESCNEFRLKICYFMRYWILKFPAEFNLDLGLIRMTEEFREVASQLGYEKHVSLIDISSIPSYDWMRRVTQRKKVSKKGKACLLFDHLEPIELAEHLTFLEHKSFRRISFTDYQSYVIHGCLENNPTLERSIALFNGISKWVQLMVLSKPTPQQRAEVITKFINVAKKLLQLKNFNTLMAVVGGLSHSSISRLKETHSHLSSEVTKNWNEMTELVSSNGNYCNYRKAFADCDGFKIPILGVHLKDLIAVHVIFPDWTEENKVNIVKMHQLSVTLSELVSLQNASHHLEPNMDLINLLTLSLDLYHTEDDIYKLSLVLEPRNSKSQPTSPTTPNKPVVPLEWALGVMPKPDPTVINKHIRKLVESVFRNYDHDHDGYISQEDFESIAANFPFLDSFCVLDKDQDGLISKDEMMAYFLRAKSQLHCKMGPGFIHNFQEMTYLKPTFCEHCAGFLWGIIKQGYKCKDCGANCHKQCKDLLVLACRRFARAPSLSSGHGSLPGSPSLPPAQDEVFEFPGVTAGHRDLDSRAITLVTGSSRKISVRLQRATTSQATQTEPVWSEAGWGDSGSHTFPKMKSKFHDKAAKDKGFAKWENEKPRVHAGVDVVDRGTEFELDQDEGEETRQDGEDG
Summary of the method: (§2)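 K562 cells (150,000 cells/ml) treated 24 hr after plating with a dose range for 24 hr. Total cell lysates analysed by Western blot for C1 domain-containing proteins, with actin as loading control. Representative of three independent experiments.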

[3] = molecular target: T2, Protein kinase C epsilon type (Homo sapiens) (UniProt Q02156); assay: Modulation of PKCepsilon in human K562 cells assessed as […] after 24 hrs by Western blotting analysis; format: cell-based; summary of the method: as §2
T2 sequence (whole entry): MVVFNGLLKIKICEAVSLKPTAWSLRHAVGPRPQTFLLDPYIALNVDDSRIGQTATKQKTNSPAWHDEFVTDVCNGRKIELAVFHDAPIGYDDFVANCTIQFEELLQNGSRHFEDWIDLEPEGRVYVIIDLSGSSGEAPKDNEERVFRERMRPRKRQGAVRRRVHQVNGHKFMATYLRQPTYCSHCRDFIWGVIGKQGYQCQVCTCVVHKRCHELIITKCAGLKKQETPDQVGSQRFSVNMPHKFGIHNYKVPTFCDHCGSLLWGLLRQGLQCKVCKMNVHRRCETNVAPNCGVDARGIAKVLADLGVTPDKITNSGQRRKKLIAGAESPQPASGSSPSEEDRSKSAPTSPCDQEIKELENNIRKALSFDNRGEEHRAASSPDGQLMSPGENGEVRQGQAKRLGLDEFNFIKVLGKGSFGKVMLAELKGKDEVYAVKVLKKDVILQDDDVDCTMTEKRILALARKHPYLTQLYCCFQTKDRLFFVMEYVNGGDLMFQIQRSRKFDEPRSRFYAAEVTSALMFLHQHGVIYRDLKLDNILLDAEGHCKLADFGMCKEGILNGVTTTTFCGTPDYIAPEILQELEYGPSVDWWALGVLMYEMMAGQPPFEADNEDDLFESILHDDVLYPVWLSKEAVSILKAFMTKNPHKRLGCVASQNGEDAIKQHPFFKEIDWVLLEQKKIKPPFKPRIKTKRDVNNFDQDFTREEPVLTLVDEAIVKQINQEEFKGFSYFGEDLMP

U-937 [4] = assay: Induction of human U937 cells attachment at 0.1 to 1000 nM treated for 24 hrs measured after 60 hrs; format: functional, cell-based; summary of the method: as §1
[5] = molecular target: Protein kinase C delta type (Homo sapiens) (UniProt Q05655); assay: Modulation of PKCdelta in human K562 cells assessed as protein down-regulation after 24 hrs by Western blotting analysis; format: cell-based; summary of the method: as §2
[6] = molecular target: Protein kinase C beta type (Homo sapiens) (UniProt P05771); assay: Modulation of PKCbeta in human K562 cells assessed as protein down-regulation after 24 hrs by Western blotting analysis; format: cell-based; summary of the method: as §2
U-937 [7] = assay: Inhibition of PMA-induced human U937 cells antiproliferation activity after 60 hrs; format: functional, cell-based; summary of the method: as §1
U-937 [8] = assay: Inhibition of PMA-induced human U937 cell attachment treated for 24 hrs measured after 60 hrs; format: functional, cell-based; summary of the method: as §1
K562 [9] = assay: Inhibition of PMA-induced human K562 cell attachment treated for 24 hrs measured after 60 hrs; format: functional, cell-based
MV4-11 [10] = assay: Inhibition of PMA-induced human MV411 cell attachment treated for 24 hrs measured after 60 hrs; format: functional, cell-based
K562 [11] = assay: Inhibition of bryostatin1-induced human K562 cell attachment treated for 24 hrs measured after 60 hrs; format: functional, cell-based
[12] = Binding affinity to PKC
MV4-11 [13] = assay: Inhibition of bryostatin1-induced human MV411 cell attachment treated for 24 hrs measured after 60 hrs; format: functional, cell-based
U-937 [14] = assay: Antiproliferative activity against human U937 cells at 0.1 to 3000 nM after 60 hrs; format: functional, cell-based
Summary of the method: (§3)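 U937 cells were seeded, then treated 24 h later across a concentration series. Floating and attached cells were counted separately 60 h after treatment, giving proliferation and attachment read-outs. Data are mean ± SEM of five independent experiments.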

MV4-11 [15] = assay: Antiproliferative activity against human MV411 cells after 60 hrs in presence of PMA
MV4-11 [16] = assay: Antiproliferative activity against human MV411 cells after 60 hrs in presence of PMA; format: functional, cell-based
Summary of the method: (§4)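 K562 or MV4-11 cells were seeded, then exposed to compound 24 h later alongside 10 nM PMA. Total cell number was counted 60 h after treatment. Data are mean ± SEM of three independent experiments.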

U-937 [17] = assay: Induction of human U937 cells attachment at 0.1 to 3000 nM treated for 24 hrs measured after 60 hrs; format: functional, cell-based; summary of the method: as §3
K562 [18] = assay: Antiproliferative activity against human K562 cells after 60 hrs in presence of PMA; format: functional, cell-based; summary of the method: as §4
K562 [19] = assay: Antiproliferative activity against human K562 cells after 60 hrs in presence of PMA

Protein kinase C beta type (Homo sapiens), sequence (P05771 2-671 limits assumed): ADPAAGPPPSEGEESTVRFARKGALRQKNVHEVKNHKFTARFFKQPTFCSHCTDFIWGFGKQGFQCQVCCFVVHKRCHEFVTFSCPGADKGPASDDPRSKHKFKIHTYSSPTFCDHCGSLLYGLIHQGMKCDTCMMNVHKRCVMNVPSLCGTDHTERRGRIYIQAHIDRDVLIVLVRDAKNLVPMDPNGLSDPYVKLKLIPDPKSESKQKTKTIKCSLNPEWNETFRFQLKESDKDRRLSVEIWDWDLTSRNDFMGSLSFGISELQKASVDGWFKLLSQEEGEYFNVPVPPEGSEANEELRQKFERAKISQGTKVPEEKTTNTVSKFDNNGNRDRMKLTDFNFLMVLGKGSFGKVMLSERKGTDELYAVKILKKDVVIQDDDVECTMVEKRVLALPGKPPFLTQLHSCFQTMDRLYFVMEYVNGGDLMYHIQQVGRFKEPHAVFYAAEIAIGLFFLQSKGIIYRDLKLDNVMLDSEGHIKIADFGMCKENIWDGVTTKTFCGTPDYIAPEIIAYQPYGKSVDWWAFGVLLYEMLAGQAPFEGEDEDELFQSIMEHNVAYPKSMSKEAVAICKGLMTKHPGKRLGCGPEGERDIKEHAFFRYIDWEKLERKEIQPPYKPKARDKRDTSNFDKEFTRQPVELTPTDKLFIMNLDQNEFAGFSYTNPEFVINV
Protein kinase C delta type (Homo sapiens), sequence (Q05655 whole entry, looked up): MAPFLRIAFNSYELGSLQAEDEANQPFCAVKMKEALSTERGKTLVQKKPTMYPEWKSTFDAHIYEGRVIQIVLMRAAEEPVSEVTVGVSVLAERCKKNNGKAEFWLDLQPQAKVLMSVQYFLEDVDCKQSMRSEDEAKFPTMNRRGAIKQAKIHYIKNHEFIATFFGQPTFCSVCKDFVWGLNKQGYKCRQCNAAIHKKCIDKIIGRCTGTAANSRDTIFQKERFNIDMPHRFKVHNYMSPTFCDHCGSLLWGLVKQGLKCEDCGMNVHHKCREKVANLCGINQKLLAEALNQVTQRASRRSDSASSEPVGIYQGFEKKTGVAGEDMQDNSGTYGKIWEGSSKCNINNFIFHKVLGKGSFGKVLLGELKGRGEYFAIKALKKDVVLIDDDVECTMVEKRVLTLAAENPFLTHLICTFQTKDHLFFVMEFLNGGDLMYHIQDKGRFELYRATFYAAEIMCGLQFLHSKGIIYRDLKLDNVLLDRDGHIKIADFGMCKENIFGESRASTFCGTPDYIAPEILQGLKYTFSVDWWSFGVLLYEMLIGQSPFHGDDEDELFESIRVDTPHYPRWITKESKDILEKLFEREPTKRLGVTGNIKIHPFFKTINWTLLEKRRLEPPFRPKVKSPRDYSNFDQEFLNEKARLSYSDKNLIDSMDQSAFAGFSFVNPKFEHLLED

SMILES | Activity (U-937 [1]) | Activity [2] | Activity [3] | Activity (U-937 [4]) | Activity [5] | Activity [6] | inhibition (U-937 [7]) | inhibition (U-937 [8]) | inhibition (K562 [9]) | inhibition (MV4-11 [10]) | inhibition (K562 [11]) | pKi [12] | inhibition (MV4-11 [13]) | Activity (U-937 [14]) | Activity (MV4-11 [15]) | Activity (MV4-11 [16]) | Activity (U-937 [17]) | Activity (K562 [18]) | Activity (K562 [19])
CCCCCCCCCCCCCC(=O)O[C@@H]1[C@@H](C)[C@@]2(O)[C@@H](C=C(CO)C[C@]3(O)C(=O)C(C)=C[C@@H]23)[C@@H]2C(C)(C)[C@]12OC(C)=O | Active | Active | Active | Active |  |  |  |  |  |  |  |  |  |  |  |  |  |  | 
CCC/C=C/C=C/C(=O)O[C@H]1/C(=C/C(=O)OC)C[C@H]2C[C@H]([C@@H](C)O)OC(=O)C[C@H](O)C[C@@H]3C[C@H](OC(C)=O)C(C)(C)[C@](O)(C[C@@H]4C/C(=C/C(=O)OC)C[C@H](/C=C/C(C)(C)[C@]1(O)O2)O4)O3 |  | inactive | inactive |  | Active | Active | Dose-dependent effect | Dose-dependent effect |  |  |  |  |  |  |  |  |  |  | 
C=C1C[C@H]2C[C@@H]3O[C@@H](CC(=C)C3(C)C)C[C@@H](O)CC(=O)O[C@@H]([C@@H](C)O)C[C@@H]3C/C(=C\C(=O)OC)[C@H](OC(=O)/C=C/C=C/CCC)[C@@](O)(O3)C(C)(C)/C=C/[C@@H](C1)O2 |  | Active | Active |  |  |  |  |  | inactive | inactive | Active | 8.97 | Active | Active | Dose-dependent effect | Dose-dependent effect | Active | Dose-dependent effect | Dose-dependent effect
